Data reported in publication PMC9299520 (Nature structural & molecular biology, 2022).

Columns and labels:
5-HT5AR [1] = target: T1, 5-HT5AR (Homo sapiens, UniProt P47898); experiment: BRET1 miniGi recruitment assay; format: cell-based; conditions: wild type 5-HT5AR
In short: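 Transfected cells were plated after at least 24 h onto poly-lysine-coated plates in DMEM with 1% dialyzed FBS, at 40,000 cells/well, and left overnight. They were washed with HBSS/20 mM HEPES pH 7.4, then given coelenterazine h (5 μM final) and test compound dilutions with 0.3% BSA and 0.03% ascorbic acid. After 10 min at room temperature, emissions at 485 and 530 nm were read, and eYFP/Rluc BRET ratio was plotted against concentration.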

mutant 5-HT5AR [2] = target: mutant 5-HT5AR (Homo sapiens, UniProt P47898, E305A); experiment: BRET2 Gi1-activation assay, mutant 5-HT5ARs; format: cell-based; conditions: mutant E305A
Chain of mutant 5-HT5AR (Homo sapiens, UniProt P47898, E305A) (P47898 whole entry E305A): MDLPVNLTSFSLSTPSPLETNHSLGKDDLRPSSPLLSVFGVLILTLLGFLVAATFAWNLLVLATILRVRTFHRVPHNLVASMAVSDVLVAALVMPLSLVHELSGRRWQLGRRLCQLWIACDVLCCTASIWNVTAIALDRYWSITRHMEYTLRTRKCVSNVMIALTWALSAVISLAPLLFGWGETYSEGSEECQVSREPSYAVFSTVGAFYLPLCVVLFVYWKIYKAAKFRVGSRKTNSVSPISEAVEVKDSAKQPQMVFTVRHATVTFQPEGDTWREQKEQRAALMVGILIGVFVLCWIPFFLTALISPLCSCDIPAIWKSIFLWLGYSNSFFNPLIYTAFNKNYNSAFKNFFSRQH

mutant 5-HT5AR [3] = target: mutant 5-HT5AR (Homo sapiens, UniProt P47898, S204C); experiment: BRET2 Gi1-activation assay, mutant 5-HT5ARs; format: cell-based; conditions: mutant S204C
Chain of mutant 5-HT5AR (Homo sapiens, UniProt P47898, S204C) (P47898 whole entry S204C): as the sequence (P47898 whole entry E305A) above, with S204C, A305E counted along it

mutant 5-HT5AR [4] = experiment: BRET2 Gi1-activation assay, mutant 5-HT5ARs; format: cell-based, human; conditions: for effect on Gi1 activation: mutants S204A and S204G
5-HT5AR [5] = target: T1, 5-HT5AR; experiment: BRET2 Gi1-activation assay, WT 5-HT5AR; format: cell-based; conditions: normalized to % of 5-HT
mutant 5-HT5AR [6] = target: mutant 5-HT5AR (Homo sapiens, UniProt P47898, A227L); experiment: BRET2 Gi1-activation assay, mutant 5-HT5ARs; format: cell-based; conditions: mutant A227L versus WT
Chain of mutant 5-HT5AR (Homo sapiens, UniProt P47898, A227L) (P47898 whole entry A227L): as the sequence (P47898 whole entry E305A) above, with A227L, A305E counted along it

T1 sequence (P47898 whole entry): as the sequence (P47898 whole entry E305A) above, with A305E counted along it

Row | SMILES | miniGi recruitment (5-HT5AR [1]) | effect on activation of Gi1 signaling (mutant 5-HT5AR [2]) | effect on Gi1 activation (mutant 5-HT5AR [3]) | effect on Gi1 activation (mutant 5-HT5AR [4]) | agonist type for Gi signaling (5-HT5AR [5]) | increase of efficacy of Gi1 activation (mutant 5-HT5AR [6]) | improvement of potency of Gi1 activation (mutant 5-HT5AR [4]; {})
1 | NCCc1c[nH]c2ccc(C(N)=O)cc12 [5-CT, 5-carboxamidotryptamine] | unable to efficiently recruit miniGi | failed to show a large effect | severely affected | dramatically reduced the potency | full agonist |  | 
2 | NCCc1c[nH]c2ccc(O)cc12 [5-HT, 5-hydroxytryptamine] |  |  | severely affected | modest effects on both the potency and efficacy |  | 20% | more than 30 fold
3 | CC[C@@H](CO)NC(=O)[C@@H]1C=C2c3cccc4[nH]cc(c34)C[C@H]2N(C)C1 [methylergometrine] |  |  |  |  | full agonist |  | 
